Publication PMC6624406 (British Journal of Clinical Pharmacology, 2019)

Key:
[1] = human, in vivo; cited from earlier work
[2] = format: in vivo; details: human, plasma, oral
[3] = system: HIV‐1; details: cited from earlier work
[4] = Safety and tolerability; format: in vivo, human; details: for Participants reporting at least 1 AE: n = 16
Outline: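 Phase I open-label two-part study in opioid-dependent, HIV-seronegative adults on stable once-daily opioid maintenance, 16 per part. Usual dose alone on day 1, then with test compound 600 mg ER BID on days 2–9, confined day -1 to day 10. Safety assessed by AE reports, vital signs (screening, days 1, 5, 10), ECG/physical exam (screening, day 1, day 10) and clinical labs (days 5, 9).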

[5] = Part 1, while receiving MET with FTR
[6] = Part 2, while receiving BUP/NLX with FTR

SMILES | Accumulation [1] | AUC [2] | concentration at 12 h ([2]; TMR C12, geometric mean (coefficient of variation [%]), FTR 600 mg ER BID coadministered with BUP/NLX) | Cmax ([2]; TMR Cmax, geometric mean (coefficient of variation [%]), FTR 600 mg ER BID coadministered with BUP/NLX) | Decline in HIV‐1 RNA ([3]; 8 days of functional FTR monotherapy, FTR 600 mg ER BID) | Rate of HIV virological suppression ([3]; FTR with an optimized background therapy for 24 and 48 weeks) | Tolerability ([4]; FTR 600 mg ER BID coadministered with MET or BUP/NLX) | Participants reporting headache [4, 5] | Participants reporting nausea [4, 5] | Participants reporting at least 1 AE ([4]; Part 1, while receiving MET with FTR 600 mg ER BID) | Participants reporting headache [4, 6] | Participants reporting nausea [4, 6] | Participants reporting at least 1 AE ([4]; Part 2, while receiving BUP/NLX with FTR 600 mg ER BID)
COc1cnc(-n2cnc(C)n2)c2[nH]cc(C(=O)C(=O)N3CCN(C(=O)c4ccccc4)CC3)c12 [TMR, temsavir] | < 2 fold | 9760 ng·h/mL | 468 ng/mL | 2050 ng/mL |  |  |  |  |  |  |  |  | 
COc1cnc(-n2cnc(C)n2)c2c1c(C(=O)C(=O)N1CCN(C(=O)c3ccccc3)CC1)cn2COP(=O)(O)O [FTR, Fostemsavir] |  |  |  |  | 0.8 log10 copies/mL | 54% | well tolerated | 12.5% | 12.5% | 62.5% | 6.3% | 18.8% | 50.0%
